Assay [1] is described as follows: Activity at gamma-secretase expressed in human SH-SY5Y cells assessed as inhibition of amyloid beta 40 production by electrochemiluminescence assay. It counts as cell-based. The essentials:
(§1)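 SH-SY5Y cells stably overexpressing the β-APP C-terminal fragment SPA4CT; Aβ40 and Aβ42 peptides secreted into the medium quantified by electrochemiluminescent detection; IC50 values derived from these measurements.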

Assay [2] is described as follows: Activity at gamma-secretase expressed in human SH-SY5Y cells assessed as inhibition of amyloid beta 42 production by electrochemiluminescence assay. The format is cell-based. The gist of the method: as §1
A further assay addresses Gamma-secretase. Nature of the assay: Inhibition of gamma-secretase-mediated NotchdeltaE cleavage in human HeLa cells by luciferase assay. It counts as cell-based.
The target in assay [3] is Gamma-secretase (Homo sapiens) (UniProt Q96BI3+Q9NZ42+Q8WW43+P49768+Q92542+P49810). Kind of assay: Selectivity ratio, IC50 for human gamma-secretase-mediated NotchdeltaE cleavage to IC50 for gamma-secretase-mediated amyloid beta 42 production. It counts as protein-complex assay.

A value given as a limit tells only on which side of the number the result lay.

For the compound `COc1ccc(N2CCN(c3nccc(Nc4cc(C(C)(C)C)nn4CC(F)(F)F)n3)CC2(C)C)cc1`, the IC50 (as a rule, the concentration needed to halve the response being measured) in assay [1] is 5.09 µM; in assay [2], 0.272 µM.
The like results for `COc1ccc(N2CCN(c3nccc(Nc4cc(C(C)(C)C)nn4C)n3)CC2(C)C)cc1` were, in that order, 1.94 µM and 0.15 µM.
`COc1ccc(N2CCN(c3nc(CC(=O)O)cc(Nc4cc(C(C)(C)C)ccc4C)n3)CC2(C)C)cc1`: the IC50 in assay [1] came to 6.41 µM; in assay [2], 0.572 µM.
The like results for `CCOc1ccc(Nc2ccnc(N3CCN(c4ccc(OC)cc4)C(C)(C)C3)n2)c(C)c1` were, in that order, 10 µM and 3.44 µM.
Take `CCOc1cc(C)c(Nc2ccnc(N3CCN(c4ccc(OC)cc4)C(C)(C)C3)n2)cc1C(C)C`: the IC50 in assay [1] worked out at 0.737 µM; in assay [2] it was 0.0356 µM.
As for `CNC(=O)c1cc(Nc2cc(C(C)(C)C)ccc2C)nc(N2CCN(c3ccc(OC)cc3)C(C)(C)C2)n1`, the IC50 in assay [1] is 2.98 µM; in assay [2] it was 0.307 µM.
On to `COc1ccc(N2CCN(c3nc(Nc4cc(C(C)(C)C)ccc4C)cc(OCCN4CCOCC4)n3)CC2(C)C)cc1`, for which the IC50 in assay [1] is 6.15 µM; on Gamma-secretase, greater than 50 µM; in assay [2], 0.263 µM. Further, in assay [3], the Ratio IC50 is greater than 190.
Consider `COc1ccc(N2CCN(c3nc(Nc4cc(C(C)(C)C)ccc4C)cc(C(=O)NCCN(C)C)n3)CC2(C)C)cc1`, for which the IC50 turned out to be 1.71 µM in assay [1] and 0.112 µM in assay [2].
Consider `COc1ccc(N2CCN(c3nc(Nc4cc(C(C)(C)C)ccc4C)cc(OCCC(C)(C)O)n3)CC2(C)C)cc1`, for which the IC50 in assay [1] is 5.45 µM; against Gamma-secretase it was greater than 50 µM; in assay [2], 0.216 µM. In addition, the Ratio IC50 in assay [3] is greater than 230.
Consider `COC(=O)c1cc(Nc2cc(C(C)(C)C)ccc2C)nc(N2CCN(c3ccc(OC)cc3)C(C)(C)C2)n1`, for which the IC50 in assay [1] was determined as 2.29 µM; in assay [2], 0.085 µM.
Taken in the same sequence, the figures for `CCN(CC)c1cc(C)c(Nc2ccnc(N3CCN(c4ccc(OC)cc4)CC3)n2)cc1C` were 3.74 µM and 1.91 µM.
As for `COc1ccc(N2CCN(c3nc(N)cc(Nc4cc(C(C)(C)C)ccc4C)n3)CC2(C)C)cc1`, the IC50 in assay [1] was found to be 0.83 µM; against Gamma-secretase it was 34.4 µM; in assay [2] it was 0.088 µM. For the same compound, the Ratio IC50 in assay [3] was found to be 390.
`COc1ccc(N2CCN(c3nc(Nc4cc(C(C)(C)C)ccc4C)cc(C(=O)O)n3)CC2(C)C)cc1`: the IC50 was found to be 1.93 µM in assay [1] and 0.234 µM in assay [2].
Take `COc1ccc(N2CCN(c3nccc(Nc4cc(C)ccc4C)n3)CC2(C)C)cc1`: the results for the IC50 in assay [1] and in assay [2] were 4.58 µM and 1 µM, respectively.
Consider `COc1ccc(N2CCN(c3nc(Nc4cc(C(C)(C)C)ccc4C)cc(OCCN(C)C)n3)CC2(C)C)cc1`, for which the IC50 in assay [1] was 1.59 µM; at Gamma-secretase it was 28.8 µM; in assay [2] it was 0.108 µM. For the same compound, the Ratio IC50 in assay [3] stood at 270.
For the compound `COc1ccc(N2CCN(c3nc(Nc4cc(C(C)(C)C)ccc4C)cc(OCCC4CCCN4C)n3)CC2(C)C)cc1` (stereo not given), the IC50 in assay [1] is 5.6 µM; against Gamma-secretase, greater than 50 µM; in assay [2], 0.235 µM. Moreover, the Ratio IC50 in assay [3] was greater than 210.
For `COc1ccc(N2CCN(c3nc(CO)cc(Nc4cc(C(C)(C)C)ccc4C)n3)CC2(C)C)cc1`, the IC50 stood at 0.823 µM in assay [1], 6.14 µM at Gamma-secretase and 0.034 µM in assay [2]. Also, the Ratio IC50 in assay [3] is 180.
`COc1ccc(N2CCN(c3nc(Nc4cc(C(C)(C)C)ccc4C)cc(S(C)(=O)=O)n3)CC2(C)C)cc1`: the IC50 in assay [1] was 5.78 µM; in assay [2] it was 0.4 µM.
Take `COc1ccc(N2CCN(c3nc(Nc4cc(C(C)(C)C)ccc4C)cc(OC)n3)CC2(C)C)cc1`: the IC50 in assay [1] was 5.68 µM; against Gamma-secretase, greater than 50 µM; in assay [2], 0.262 µM. The Ratio IC50 in assay [3] is greater than 190.
`COc1ccc(N2CCN(c3nccc(Nc4cc(C(C)(C)C)ccc4Cl)n3)CC2(C)C)cc1`: the IC50 in assay [1] amounted to 1 µM; in assay [2], 0.695 µM.
In the case of `CCN(CC)c1cc(C)c(Nc2ccnc(N3CCN(c4ccc(OC)cc4)C(C)(C)C3)n2)cc1C`, the values for the IC50 in assay [1] and in assay [2] were 2.95 µM and 0.169 µM, respectively.
As for `COc1ccc(N2CCN(c3nc(Nc4cc(C(C)(C)C)ccc4C)cc(N(C)CCN(C)C)n3)CC2(C)C)cc1`, the IC50 was 1.97 µM in assay [1] and 0.213 µM in assay [2].
Take `CCOc1cc(C)c(Nc2ccnc(N3CCN(c4ccc(OC)cc4)C(C)(C)C3)n2)cc1C`: the results for the IC50 in assay [1] and in assay [2] were 6.3 µM and 0.534 µM, respectively.
As to `COc1ccc(N2CCN(c3nccc(Nc4cc(C(C)(C)C)ccc4C)n3)CC2(C)C)cc1`, the concentration for half-maximal inhibition (IC50) in assay [1] was determined as 5.57 µM; in assay [2], 0.255 µM.
As for `COc1ccc(N2CCN(c3nc(CS(C)(=O)=O)cc(Nc4cc(C(C)(C)C)ccc4C)n3)CC2(C)C)cc1`, the results for the IC50 in assay [1] and in assay [2] were 6.46 µM and 0.348 µM, respectively.
For `COc1ccc(N2CCN(c3nc(Nc4cc(C(C)(C)C)ccc4C)cc(C(=O)NCC4CCCO4)n3)CC2(C)C)cc1` (stereo not given), the IC50 in assay [1] was 8.12 µM; at Gamma-secretase, greater than 50 µM; in assay [2] it was 0.194 µM. Also, the Ratio IC50 in assay [3] is greater than 250.
Regarding `COc1ccc(N2CCN(c3nccc(Nc4cc(-c5ccccc5)ccc4C)n3)CC2(C)C)cc1`, the figures for the IC50 in assay [1] and in assay [2] were 2.28 µM and 0.41 µM, respectively.

For the origin of these results see ChEMBL document CHEMBL1157732, “Piperazinyl pyrimidine derivatives as potent gamma-secretase modulators” (Bioorg Med Chem Lett, 2010).
